Results pooled from the literature.
Lines come from different studies, so protocols differ.
Target: Bone morphogenetic protein receptor type-2 (BMPR2, Homo sapiens, UniProt Q13873)
Sequence (Q13873 1-1038, as in one of the studies): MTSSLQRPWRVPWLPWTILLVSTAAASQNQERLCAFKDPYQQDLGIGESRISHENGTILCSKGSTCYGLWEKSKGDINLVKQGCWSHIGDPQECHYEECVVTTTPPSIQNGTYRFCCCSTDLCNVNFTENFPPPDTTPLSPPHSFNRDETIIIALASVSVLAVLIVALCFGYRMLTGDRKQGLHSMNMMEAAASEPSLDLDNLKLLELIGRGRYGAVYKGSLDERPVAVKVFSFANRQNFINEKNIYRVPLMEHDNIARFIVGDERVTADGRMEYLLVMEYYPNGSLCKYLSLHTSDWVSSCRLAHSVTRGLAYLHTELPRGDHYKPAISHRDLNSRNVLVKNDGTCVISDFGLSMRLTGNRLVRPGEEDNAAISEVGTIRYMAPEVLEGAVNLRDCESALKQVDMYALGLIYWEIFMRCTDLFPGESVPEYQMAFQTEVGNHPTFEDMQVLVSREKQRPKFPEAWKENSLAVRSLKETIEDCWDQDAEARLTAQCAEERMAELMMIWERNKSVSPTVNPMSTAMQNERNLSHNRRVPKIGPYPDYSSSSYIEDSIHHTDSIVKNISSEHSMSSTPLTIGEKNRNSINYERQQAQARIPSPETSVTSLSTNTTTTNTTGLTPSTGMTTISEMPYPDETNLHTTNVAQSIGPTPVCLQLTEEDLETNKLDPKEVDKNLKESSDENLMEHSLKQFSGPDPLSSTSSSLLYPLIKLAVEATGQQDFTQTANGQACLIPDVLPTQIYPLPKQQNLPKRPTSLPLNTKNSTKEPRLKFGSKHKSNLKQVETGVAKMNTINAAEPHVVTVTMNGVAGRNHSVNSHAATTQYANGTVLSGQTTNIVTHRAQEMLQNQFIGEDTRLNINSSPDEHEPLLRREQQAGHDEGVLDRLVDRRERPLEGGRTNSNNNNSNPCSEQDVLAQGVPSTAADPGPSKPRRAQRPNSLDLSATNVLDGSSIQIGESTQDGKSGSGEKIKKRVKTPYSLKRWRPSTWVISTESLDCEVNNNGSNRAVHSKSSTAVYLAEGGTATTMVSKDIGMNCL

The remaining binding of `Cc1cnc(Nc2ccc(C(=O)N3CCC(N4CCCC4)CC3)cc2)nc1-c1cc2ccccc2s1` is reported as 25% (binding; competition with immobilised ligand; 1 µM).
`C[C@@H]1CN(c2ccc3ncc(-c4ccc5[nH]nc(C6CC6)c5c4)n3n2)C[C@H](C)O1` gave a remaining binding of 56% (binding; competition with immobilised ligand; 0.5 µM).
With `CCC(=N\O)/C(C)=C/c1ccc(F)cc1` the remaining binding was 81% (cell-free assay; competition with immobilised ligand; 1 µM).
`c1cncc(-c2cccc(Nc3nccc(NC4CCCCC4)n3)c2)c1` gave a remaining binding of 40% (binding; competition with immobilised ligand; 10 µM).
With `CS(=O)(=O)c1cc(C2(NC(=O)c3cncc4c3cnn4-c3ccc(F)cc3)CC2)ccn1` the remaining binding was 99% (cell-free assay; competition with immobilised ligand; 1 µM).
`CC1CCCN1c1nccc(-c2cnn3ncccc23)n1` (stereo not drawn) has a remaining binding of 97% (binding; 1 µM).
The remaining binding of `FC(F)(F)Oc1cccc(-c2cnc3ccc(-c4ccncc4)nn23)c1` is reported as 56% (cell-free assay; competition with immobilised ligand; 5 µM).
The remaining binding of `C[C@@H]1CN(c2cc(-c3nn(C)c4ccc(OC5(C)CC5)cc34)ncn2)C[C@H](C)O1` is reported as 54% (cell-free assay; competition with immobilised ligand; 1 µM).
`O=C(c1ccc(Nc2ncc(Cl)c(-c3ccc(Cl)s3)n2)cc1)N1CCC(N2CCCC2)CC1` has a remaining binding of 28% (binding; competition with immobilised ligand; 1 µM).
The remaining binding of `CC(=O)N1CCC(c2ccc(C(=O)NC3=NCCN3)cc2C(F)(F)F)CC1` is reported as 100% (cell-free assay; competition with immobilised ligand; 1 µM).
The remaining binding of `CC(C)(C)c1ccc(-c2nc(CBr)nn2-c2cccc(O)c2)cc1` is reported as 81% (cell-free assay; competition with immobilised ligand; 10 µM).
`c1cnn2ncc(-c3ccnc(N4CCC45COC5)n3)c2c1` has a remaining binding of 68% (binding; 1 µM).
`O=C(c1ccc(Nc2nccc(-c3cc4ccccc4s3)n2)cc1)N1CCC(N2CCCC2)CC1` gave a remaining binding of 67% (binding; competition with immobilised ligand; 1 µM).
For `C[C@@H]1CCN(c2nccc(-c3cnn4ncccc34)n2)C1`, the remaining binding was 90% (binding; 1 µM).
The remaining binding of `CCCCN(CCCC)C(=O)CN1C[C@@H](c2cc(OC)c3c(c2)OCO3)[C@H](C(=O)O)[C@H]1CC(C)(C)CCC` is reported as 86.7% (cell-free assay; competition with immobilised ligand; 1 µM).
`Cc1cnn2ncc(-c3ccnc(N(C)C)n3)c2c1` gave a remaining binding of 99% (binding; 1 µM).
`Cc1c(NC(=O)c2cc(C(N)=O)nc3cc(F)ccc23)c(C(F)(F)F)nn1Cc1ccc(C(C)(C)C)cc1` has a remaining binding of 100% (cell-free assay; competition with immobilised ligand; 1 µM).
`COc1ncc2cc3ccccc3nc2c1C#N` has a remaining binding of 100% (cell-free assay; competition with immobilised ligand; 5 µM).
The remaining binding of `N[C@H]1CCN(c2nccc(-c3cnn4ncccc34)n2)C1` is reported as 100% (binding; 1 µM).
`O=C(NCC1CCOCC1)c1n[nH]cc1NC(=O)c1c(F)cccc1F` gave a remaining binding of 86% (binding; competition with immobilised ligand; 1 µM).
The remaining binding of `F[C@@H]1CCN(c2nccc(-c3cnn4ncccc34)n2)C1` is reported as 100% (binding; 1 µM).
`CS(=O)(=O)N1CCCC(NC(=O)[C@H](CCC2CCCCC2)NC(=O)c2ccc(CNC(=O)c3cnc4ccccn34)cc2)C1` (stereo partly drawn) has a remaining binding of 100% (cell-free assay; competition with immobilised ligand; 0.1 µM).
For `COc1cnc(Nc2cccc(S(N)(=O)=O)c2)nc1N1CCN(c2ccccc2)CC1`, the remaining binding was 0.1% (binding; competition with immobilised ligand; 1 µM).
`CN(c1nccc(-c2cnn3ncccc23)n1)C1CC1` gave a remaining binding of 100% (binding; 1 µM).
